Legend:
[1] = system: NCI-H460; test: Cytotoxicity against human H460 cells assessed as cell viability after 3 days by sulforhodamine B assay; format: functional, cell-based; conditions: NCI-H460, 72 h
How it was run: (§1)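 Monolayer cultures were grown in RPMI-1640 or DMEM with 10% heat-inactivated fetal calf serum and penicillin/streptomycin, at 37°C and 5% CO2. Cells were exposed for 3 days to compound from 10−4.5 M (31.6 μM) down to 10−8 M (10 nM), with 1% DMSO as the control. Viability was read by sulforhodamine B. IC50 was the dose halving surviving cells versus control, run in quadruplicate and repeated at least three times.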

[2] = Cytotoxicity against human T29 cells assessed as cell viability after 3 days by sulforhodamine B assay; format: cell-based; conditions: T29, 72 h; how it was run: as §1
[3] = Cytotoxicity against mutant K-ras-transformed human T29Kt1 cells assessed as cell viability after 3 days by sulforhodamine B assay; format: functional, cell-based; conditions: T29Kt1, 72 h; how it was run: as §1
[4] = Stability of compound at pH 2; format: physicochemical; conditions: buffer
[5] = Stability of compound at pH 7.4; format: physicochemical; conditions: buffer
[6] = Stability of compound at pH 9; format: physicochemical; conditions: buffer
[7] = Stability of compound at pH 6; format: physicochemical; conditions: buffer
[8] = Stability of compound at pH 4; format: physicochemical; conditions: buffer

Structure (SMILES) | IC50 [1] [nM] | IC50 [2] [µM] | IC50 [3] [µM] | Stability [4] | Stability [5] | Stability [6] | Stability [7] | Stability [8]
CC(=O)c1cn(Cc2ccccc2Cl)c2ccccc12 | > 31600 | > 31.6 | > 31.6 | – | – | – | – | –
CC(=O)c1cn(Cc2ccccc2)c2ccccc12 | 10000 | > 31.6 | > 31.6 | – | – | – | – | –
O=Cc1cn(Cc2ccc(Cl)cc2)c2cc(F)ccc12 | 120 | > 31.6 | 9.19 | Stable | Stable | – | – | –
O=Cc1cn(Cc2ccc([N+](=O)[O-])cc2)c2ccccc12 | 500 | > 31.6 | 10 | Stable | Stable | – | – | –
OCc1cn(Cc2cccc(I)c2)c2ccccc12 | 100 | > 31.6 | 0.02 | Unstable | Stable | Stable | Stable | Stable
O=Cc1cn(Cc2ccc(Br)cc2)c2ccccc12 | 31 | > 31.6 | 0.25 | Stable | Stable | – | – | –
CC(C)Cn1cc(C=O)c2ccccc21 | 1990 | > 31.6 | > 31.6 | Stable | Stable | – | – | –
O=C(NC1CCCCC1)OCc1cn(Cc2ccc(Cl)cc2)c2ccccc12 | 20 | > 31.6 | 0.2 | – | – | – | – | –
O=[N+]([O-])c1cccc(Cn2cc(CO)c3ccccc32)c1 | 39 | > 31.6 | 0.39 | Unstable | Stable | Stable | Stable | Stable
O=CC1C(=O)N(Cc2ccc(Cl)cc2)c2cc(Cl)ccc21 (stereo not given) | 18200 | 18.6 | 18.2 | Stable | Stable | – | – | –
OCc1cn(Cc2ccc(Br)cc2)c2ccccc12 | 31 | > 31.6 | 0.39 | Unstable | Stable | Stable | Stable | Stable
O=Cc1cn(Cc2ccccc2)c2ccccc12 | 45 | > 31.6 | 5 | Stable | Stable | – | – | –
OCc1cn(Cc2ccc(Cl)cc2)c2cc(F)ccc12 | 450 | > 31.6 | 1 | Unstable | Stable | Stable | Stable | Stable
OCc1cn(Cc2ccc(C(F)(F)F)cc2)c2ccccc12 | 1250 | > 31.6 | 1.25 | Unstable | Stable | Stable | Stable | Stable
OCc1cn(Cc2ccccc2Cl)c2ccccc12 | 100 | > 31.6 | 2.51 | Unstable | Stable | Stable | Stable | Stable
O=Cc1cn(Cc2ccc(Cl)cc2)c2ccc(F)cc12 | 290 | > 31.6 | 9.09 | Stable | Stable | – | – | –
COCc1cn(Cc2ccc(Cl)cc2)c2ccccc12 | 1990 | > 31.6 | 7.94 | – | – | – | – | –
Cc1cccc(Cn2cc(CO)c3ccccc32)c1 | 31 | > 31.6 | 1 | Unstable | Stable | Stable | Stable | Stable
O=Cc1cn(Cc2ccc(Cl)cc2Cl)c2ccccc12 | 100 | > 31.6 | 1.58 | Stable | Stable | – | – | –
O=Cc1cn(Cc2cccc(F)c2)c2ccccc12 | 31 | > 31.6 | 2.63 | Stable | Stable | – | – | –
COC(=O)CNCc1cn(Cc2ccc(Cl)cc2)c2ccccc12 | 100 | 31.6 | 5.01 | – | – | – | – | –
CC(=O)c1cn(Cc2cccc(Cl)c2)c2ccccc12 | > 31600 | > 31.6 | > 31.6 | – | – | – | – | –
O=Cc1cn(Cc2ccccc2F)c2ccccc12 | 100 | > 31.6 | 0.31 | Stable | Stable | – | – | –
Cc1ccc(Cn2cc(CO)c3ccccc32)cc1 | 31 | > 31.6 | 0.15 | Unstable | Stable | Stable | Stable | Stable
O=C(O)c1cn(Cc2ccc(Cl)cc2)c2ccccc12 | > 31600 | > 31.6 | > 31.6 | – | – | – | – | –
COC(=O)c1cn(Cc2ccc(Cl)cc2)c2ccccc12 | 31600 | 17.7 | 25.1 | – | – | – | – | –
O=Cc1cn(Cc2cccc(Cl)c2)c2ccc(F)cc12 | 370 | > 31.6 | 1.5 | Stable | Stable | – | – | –

Structure (SMILES) | IC50 [1] [nM] | IC50 [2] [µM] | IC50 [3] [µM] | Stability [4] | Stability [5] | Stability [6] | Stability [7] | Stability [8]
O=Cc1cn(Cc2ccc(Br)c(Br)c2)c2ccccc12 | 63 | > 31.6 | 0.63 | Stable | Stable | – | – | –
O=Cc1cn(Cc2ccc(C(F)(F)F)cc2)c2ccccc12 | 1580 | > 31.6 | > 31.6 | Stable | Stable | – | – | –
Cc1cccc(Cn2cc(C=O)c3ccccc32)c1 | 39 | > 31.6 | 6.3 | Stable | Stable | – | – | –
O=Cc1cn(Cc2ccc(Cl)cc2)c2ccccc12 | 250 | > 31.6 | 2.51 | Stable | Stable | – | – | –
OCc1cn(Cc2ccc(Cl)cc2)c2ccc(F)cc12 | 30 | 8.12 | 0.08 | Unstable | Stable | Stable | Stable | Stable
O=Cc1cn(Cc2cccc([N+](=O)[O-])c2)c2ccccc12 | 39 | > 31.6 | 0.5 | Stable | Stable | – | – | –
CC(=O)OCc1cn(Cc2ccc(Cl)cc2)c2ccccc12 | 39 | > 31.6 | 0.063 | – | – | – | – | –
c1ccc(Cn2ccc3ccccc32)cc1 | > 31600 | > 31.6 | > 31.6 | – | – | – | – | –
O=Cc1cn(Cc2cccc(Cl)c2)c2ccccc12 | 37 | > 31.6 | 0.37 | Stable | Stable | – | – | –
Brc1cccc(Cn2cc(Cc3cn(Cc4cccc(Br)c4)c4ccccc34)c3ccccc32)c1 | > 31600 | > 31.6 | > 31.6 | – | – | – | – | –
O=Cc1cn(Cc2ccc(Cl)cc2)c2ccc(Cl)cc12 | 400 | > 31.6 | 10 | Stable | Stable | – | – | –
O=Cc1cn(CCCOc2ccc(Cl)cc2)c2ccccc12 | 45 | > 31.6 | 4.89 | Stable | Stable | – | – | –
O=Cc1cn(Cc2cccc(Br)c2)c2ccccc12 | 39 | > 31.6 | 1.58 | Stable | Stable | – | – | –
CC(O)c1cn(Cc2ccc(Cl)cc2)c2ccccc12 (stereo not given) | 25100 | > 31.5 | 19.9 | – | – | – | – | –
N#Cc1cn(Cc2cccc(Cl)c2)c2ccccc12 | > 31600 | > 31.6 | > 31.6 | – | – | – | – | –
O=Cc1cn(Cc2ccc(Cl)cc2)c2cc(Br)ccc12 | 90 | 21 | 32 | Stable | Stable | – | – | –
Cc1cn(Cc2ccc(Cl)cc2)c2ccccc12 | > 31600 | > 31.6 | > 31.6 | – | – | – | – | –
OCCCc1cn(Cc2ccccc2)c2ccccc12 | > 31600 | > 31.6 | > 31.6 | – | – | – | – | –
OCCc1cn(Cc2ccc(Cl)cc2)c2ccccc12 | > 31600 | > 31.6 | > 31.6 | – | – | – | – | –
Clc1cccc(Cn2cc(Cc3cn(Cc4cccc(Cl)c4)c4ccccc34)c3ccccc32)c1 | > 31600 | > 31.6 | > 31.6 | – | – | – | – | –
COC(=O)c1cn(Cc2ccc(Br)cc2)c2ccccc12 | 5000 | 5 | 6.3 | – | – | – | – | –
OCc1cc2cc(F)ccc2n1Cc1ccc(Cl)cc1 | 11500 | 17.4 | 15.1 | – | – | – | – | –
O=Cc1cn(Cc2cccc(C(F)(F)F)c2)c2ccccc12 | 140 | > 31.6 | 1.78 | Stable | Stable | – | – | –
Cc1ccc(Cn2cc(C=O)c3ccccc32)cc1 | 63 | > 31.6 | 3.98 | Stable | Stable | – | – | –
CC(=O)c1cn(Cc2ccc(Cl)cc2)c2ccccc12 | > 31600 | > 31.6 | > 31.6 | – | – | – | – | –
O=C(O)c1cn(Cc2ccccc2)c2ccccc12 | > 31600 | > 31.6 | > 31.6 | – | – | – | – | –

Source: ChEMBL document CHEMBL1772965, “Analogues and derivatives of oncrasin-1, a novel inhibitor of the C-terminal domain of RNA polymerase II and their antitumor activities” (J Med Chem, 2011)
